Assay outcomes (PubChem)
This is a sample that favours compounds with a hit; in the whole collection about 2% have one here.
Bfl-1 A1 inh: caspase 3/7 activation in MEF A1-2A-BIM cells, primary screen, A1 inhibitor project, cell-based, luminescence, HTS; 330,000 tested, 0.066% active; caspase activation, % (no concentration beside the values); Caspase-Glo 3/7 luminescence, 3 h; percent of clofoctol response, vehicle zero;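 active means over half of replicate activation scores above 10%, or exactly half above 10 with the replicate mean above 10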
UPR CHOP act: activators of apoptotic CHOP UPR arm, primary screen, cell-based, CHO-CHOP luciferase reporter, luminescence, uHTS; UPR activation; percent of tunicamycin response over DMSO baseline; activation, % at 10 µM; 330,000 tested, 0.34% active;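 active means at 10 µM dose, activation of 40% or more, normalized to positive control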
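Test system: CHO-CHOP cells, stable luciferase reporter of PERK-eIF2a-CHOP signalling | Quantity: 500 CHO-CHOP cells per well | Buffer or medium: F12 plus 10% serum | Compound dosing: 10 µM single point, 0.5% DMSO | Schedule: 6 h compound treatment, 37 °C | Signal: Luciferase luminescence | Control set: Tunicamycin high control, DMSO low control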
XBP1 UPR activ: activators of adaptive XBP1 UPR arm, primary screen, cell-based, CHO-XBP1 luciferase reporter, luminescence, uHTS; activation, % at 20 µM; 330,000 tested, 0.33% active; IRE1-XBP1 UPR activation; percent of tunicamycin response, DMSO as zero; AID 463104, 2010;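 active means versus positive control, 20 µM dose yields 30% or more activation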
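Material – CHO cell line with stable XBP1 luciferase reporter · Buffer or medium – F12 plus 10% FBS · Compound – single point, 20 µM final compound, 1% DMSO · Schedule – 16-18 h cell attachment at 37 °C, then 6 h compound exposure · Signal – Steady-Glo luminescence read · Benchmarks – high control tunicamycin 10 µg/mL final, low control DMSO vehicle only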
MC4R ag barr: MC4R agonists recruiting beta-arrestin, primary screen, cell-based, luminescence, agonist arm of biased-ligand search. Melanocortin receptor 4 (Homo sapiens), P32245. U2OS MC4R beta-arrestin complementation; percent of melanotan II response, DMSO zero. AID 540308, 2011. activation, % at 8.9 µM. 360,000 tested, 0.98% active;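 active means activation above a per-plate cutoff, the mean activation of sample wells on that plate plus 3 SD, cut at about 8% in these data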
Target sequence (P32245 whole entry, looked up): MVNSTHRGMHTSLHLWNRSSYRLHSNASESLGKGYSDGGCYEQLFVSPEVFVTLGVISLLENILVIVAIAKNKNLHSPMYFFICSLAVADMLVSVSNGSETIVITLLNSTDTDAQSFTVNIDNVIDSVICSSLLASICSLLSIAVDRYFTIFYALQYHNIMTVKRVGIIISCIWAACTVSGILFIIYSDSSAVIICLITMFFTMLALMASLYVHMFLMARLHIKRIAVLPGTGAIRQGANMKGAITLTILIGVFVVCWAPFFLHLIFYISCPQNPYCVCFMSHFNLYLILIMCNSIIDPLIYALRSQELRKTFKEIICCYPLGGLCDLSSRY
MC4R antag cAMP: MC4R antagonists of cAMP signaling, primary screen, cell-based, TR-FRET, antagonist arm of biased-ligand search | MC4R-expressing cells, MTII-stimulated cAMP, LANCE TR-FRET | inhibition, % at 6.5 µM | 360,000 tested, 0.48% active;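 active means inhibition above its plate's cutoff, the mean of tested wells on that plate plus 3 SD, cut at about 29% in these data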
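Material: human MC4R-expressing U2OS cells. Probe or stimulus: Melanotan II challenge. Dosing: 6.5 µM single dose. Times: 30-min compound, 1-h challenge, 1-h detection, room temperature. Technique: TR-FRET with Eu-cAMP and labeled anti-cAMP, 671 nm. Replication: singlicate.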
MC4R barr conf: MC4R beta-arrestin agonists, retest, confirmation, cell-based, luminescence, U2OS; shares compounds with MC4R ag barr; U2OS MC4R beta-arrestin recruitment; scaled DMSO 0%, Melanotan II 100%; activation, % at 8.9 µM; 2,400 tested, 31% active;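 active means mean activation across replicates above the hit cutoff set in the earlier primary screen, cut at about 8% in these data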
MOR DOR agonist: agonists of MOR-DOR heterodimerization, counter-screen for MC4R biased agonist project, cell-based, luminescence. shares compounds with MC4R ag barr. U2OS PathHunter beta-arrestin, beta-gal luminescence; percent of deltorphin B response, DMSO zero. activation, % at 9.2 µM. 2,400 tested, 5.8% active;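 active means mean activation across replicates exceeds the hit threshold derived in the earlier primary screen, cut at about 18% in these data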
Hits are given with their value; 0 = inactive; - = no result given.

SMILES	Bfl-1 A1 inh	UPR CHOP act	XBP1 UPR activ	MC4R ag barr	MC4R antag cAMP	MC4R barr conf	MOR DOR agonist
CCCOc1ccc(/C=C/C(=O)Nc2ccc([N+](=O)[O-])cc2C)cc1	0	0	0	0	0	-	-
CC(=O)Nc1cc(-c2ccccc2N(C)C)cn2c(-c3cccc(C(F)(F)F)c3)cnc12	-	-	-	15	0	11	0
S=C(Nc1ccccc1)Nc1ccc(Br)cn1	0	0	0	10.8	0	0	0
O=C(/C=C/c1ccc(OC(F)F)cc1)OCC(=O)N1CCc2ccccc21	0	0	0	13	0	0	0
CC(=O)Nc1cc(-c2ccc(C(=O)N3CCOCC3)cc2)cn2c(-c3ccc(S(C)(=O)=O)cc3)cnc12	-	-	-	0	0	-	-
OC(c1cc(Cl)cc(Cl)c1)c1ncc(-c2cccc(F)c2)[nH]1 (centres undefined)	-	-	-	0	0	-	-
Cc1ccc(C)c(OCc2ccc(C(=O)Nc3ccc([N+](=O)[O-])cn3)o2)c1	0	0	0	16	0	0	0
CCOc1ccc(N)c(SSc2cc(OCC)ccc2N)c1	0	0	0	11	0	0	0
CCOC(=O)N/N=C\c1ccc(OC/C=C/c2ccccc2)cc1	0	0	0	11	0	0	0
O=C(COC(=O)c1ccc(S(=O)(=O)N2CCCCC2)cc1)Nc1ccccc1Cl	-	0	0	23	0	0	0
Cc1ccc(C(=O)Nc2ccc([N+](=O)[O-])cn2)o1	0	0	0	0	0	-	-
CCCCCCCCCCS(=O)(=O)N/N=C/c1ccc([N+](=O)[O-])cc1	0	0	0	13	0	0	0
CCc1nc2c(OCCn3cccc3)cccn2c1N(C)C(=O)C1CC1	-	-	-	0	0	-	-
COc1cccc(COC(=O)c2ccc3c(c2)NC(=O)C(C)S3)c1OC (centres undefined)	0	0	0	19	0	0	0
CC(=O)c1cccc(-c2cnc3c(NC=O)cc(-c4ccc(F)cc4)cn23)c1	-	-	-	14.1	0	15.0	0
COc1ccc(N2C(=S)N=C(Nc3cccc(C)c3)C23CCCCC3)cc1	0	0	0	24	0	9.6	0
CNC[C@H]1OCc2ccccc2-c2ccccc2C(=O)N([C@@H](C)CO)C[C@H]1C	-	-	-	0	0	-	-
CC(C)CNC(=O)c1oc2ccccc2c1COc1ccccc1	0	0	0	0	0	-	-
Cc1ccc(C(=O)N2N=C(c3ccccc3O)CC2c2ccccc2)cc1 (centres undefined)	0	0	0	0	0	-	-
O=C(CSc1cc(Cl)ccc1Cl)NC1CCCc2ccccc21 (centres undefined)	0	0	0	13	0	0	0
Cc1ccccc1N1C(=O)C(Oc2ccc(Cl)cc2)C1CNCCCOC(C)C (centres undefined)	0	0	0	0	0	-	-
CC1Sc2ccc(C(=O)N(CCc3ccccc3)Cc3ccccc3)cc2NC1=O (centres undefined)	-	-	-	0	0	-	-
CNc1cccc(-c2cc(OC)ccc2OC)n1	-	-	-	0	0	-	-
O=C1CCCN1CCCNc1nc(NCc2cccs2)nc2ccsc12	-	-	-	0	0	-	-
Cc1cc(C)c(C#N)c(SCC(=O)Nc2nnc(-c3ccccc3)s2)n1	0	0	0	16.4	0	0	0
SMILES	Bfl-1 A1 inh	UPR CHOP act	XBP1 UPR activ	MC4R ag barr	MC4R antag cAMP	MC4R barr conf	MOR DOR agonist
Cc1ccc(Oc2cc([N+](=O)[O-])cc3c2C(=O)Nc2ccccc2O3)cc1	0	0	0	14	0	0	0
COc1ccc(-c2csc3nc(C(C)C)oc(=O)c23)cc1OC	0	0	0	0	0	-	-
CCn1c(O)c(/C=N/N=C/c2ccc(OC)cc2)c2cc(C3=NNC(=O)CC3)ccc21	0	0	0	18	0	0	0
COc1ccc(-c2[nH]c(-c3ccc4c(c3)OCO4)nc2-c2ccccc2)cc1	0	0	0	0	0	-	-
COc1ccc(S(=O)(=O)N2CCC(C)CC2)cc1OC	0	0	0	0	0	-	-
CNc1ccc2ncc(-c3cccc(C(=O)N(C)C)c3)n2n1	-	-	-	0	0	-	-
CCc1ccc(Nc2nnc(SCC(=O)NC(=O)c3cccn3C)s2)cc1	0	0	0	20	0	0	0
Cc1nn(C)c2ncc(C(=O)c3cc(F)ccc3O)cc12	0	0	0	0	0	-	-
CC1(C(=O)NCC2CCCCC2)CCN1CCc1ccccc1 (centres undefined)	-	-	-	0	0	-	-
Cc1ccc(C)c(OCc2ccc(C(=O)NN)o2)c1	0	0	0	15	0	0	0
COCCn1c(SCc2nc3ccccc3c(=O)[nH]2)nc2ccccc2c1=O	0	0	0	0	0	-	-
Cc1ccc(CSc2nnc(Nc3ccc(C)cc3)s2)cc1	0	0	0	19	0	0	0
O=C(Nc1cc(Br)ccc1O)c1cc(-c2ccc3c(c2)OCO3)on1	0	0	0	0	0	-	-
COc1cc(-c2cc(-c3ccccc3)nc(SCC(=O)Nc3nccs3)c2C#N)cc(OC)c1OC	0	0	0	11.0	0	0	0
O=C(CCN1C(=O)/C(=C/c2ccccc2F)SC1=S)NC1C=CS(=O)(=O)C1 (centres undefined)	0	0	0	10	0	0	0
Cc1cc(C)c2nc(-c3ccccn3)cc(C(=O)Nc3cc(C)on3)c2c1	0	0	0	16	0	0	0
COc1ccccc1NC(=O)Nc1nc(C(N)Cc2ccc(Cl)cc2)cs1 (centres undefined)	-	-	-	13	0	22	0
Cn1cc(Cc2ccc(C(=O)N3CCOCC3)cn2)c2ccccc21	-	-	-	0	0	-	-
CCCCCn1c(SCC(=O)OCC)nc2cc(C(=O)NCc3ccco3)ccc2c1=O	0	0	0	13	0	0	31
CC(Sc1nnc(C2CC2)n1-c1ccccc1)C(=O)N1CCCC1 (centres undefined)	-	0	0	0	0	-	-
